This passage reports GI50 and Kd results from ChEMBL document CHEMBL5712890, “Sensitivity and engineered resistance of myeloid leukemia cells to BRD9 inhibition” (Nat Chem Biol, 2016).

pKd: −log10 of the molar value.

Assay [1] can be described thus: Antiproliferative activity against mouse RN2 cells transduced with BRD9-BET assessed as inhibition of cell growth for 7 days by cell titre glo assay (reference value: 6.144 uM). The note with it: RN2, 168 h.
The nature of assay [2]: Antiproliferative activity against mouse RN2 cells transduced with BRD9 assessed as inhibition of cell growth for 7 days by cell titre glo assay (reference value: 6.144 uM). The following applies: RN2, 168 h.
The subject of another assay is Jurkat. Description: Antiproliferative activity against human Jurkat cells assessed as inhibition of cell growth for 7 days by cell titre glo assay. It counts as functional. The following applies: 168 h, time 7 day. Put shortly: (§1)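 Human cancer cell lines in RPMI-1640 (leukemia) or DMEM (solid) with 10 % FBS, grown 7 days with rising inhibitor concentrations. Proliferation read by CellTiter-Glo, normalized to DMSO control.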

A further assay relates to HL-60. The experiment in a line: Antiproliferative activity against human HL-60 cells assessed as inhibition of cell growth for 7 days by cell titre glo assay. Type of assay: functional. The note with it: HL-60, 168 h, time 7 day. The gist of the method: as §1
Assay [3] is described as follows: Antiproliferative activity against mouse RN2 cells transduced with BRD9 assessed as inhibition of cell growth for 7 days by cell titre glo assay (reference value: 0.757 uM). The note with it: RN2, 168 h.
A short description of assay [4]: Antiproliferative activity against mouse RN2 cells transduced with BRD9-BET assessed as inhibition of cell growth for 7 days by cell titre glo assay (reference value: 0.757 uM). The note with it: RN2, 168 h.
Assay [5] has as its target T1, ATPase family AAA domain-containing protein 2B (Homo sapiens, UniProt Q9ULI0).
T1 sequence (Q9ULI0 whole entry): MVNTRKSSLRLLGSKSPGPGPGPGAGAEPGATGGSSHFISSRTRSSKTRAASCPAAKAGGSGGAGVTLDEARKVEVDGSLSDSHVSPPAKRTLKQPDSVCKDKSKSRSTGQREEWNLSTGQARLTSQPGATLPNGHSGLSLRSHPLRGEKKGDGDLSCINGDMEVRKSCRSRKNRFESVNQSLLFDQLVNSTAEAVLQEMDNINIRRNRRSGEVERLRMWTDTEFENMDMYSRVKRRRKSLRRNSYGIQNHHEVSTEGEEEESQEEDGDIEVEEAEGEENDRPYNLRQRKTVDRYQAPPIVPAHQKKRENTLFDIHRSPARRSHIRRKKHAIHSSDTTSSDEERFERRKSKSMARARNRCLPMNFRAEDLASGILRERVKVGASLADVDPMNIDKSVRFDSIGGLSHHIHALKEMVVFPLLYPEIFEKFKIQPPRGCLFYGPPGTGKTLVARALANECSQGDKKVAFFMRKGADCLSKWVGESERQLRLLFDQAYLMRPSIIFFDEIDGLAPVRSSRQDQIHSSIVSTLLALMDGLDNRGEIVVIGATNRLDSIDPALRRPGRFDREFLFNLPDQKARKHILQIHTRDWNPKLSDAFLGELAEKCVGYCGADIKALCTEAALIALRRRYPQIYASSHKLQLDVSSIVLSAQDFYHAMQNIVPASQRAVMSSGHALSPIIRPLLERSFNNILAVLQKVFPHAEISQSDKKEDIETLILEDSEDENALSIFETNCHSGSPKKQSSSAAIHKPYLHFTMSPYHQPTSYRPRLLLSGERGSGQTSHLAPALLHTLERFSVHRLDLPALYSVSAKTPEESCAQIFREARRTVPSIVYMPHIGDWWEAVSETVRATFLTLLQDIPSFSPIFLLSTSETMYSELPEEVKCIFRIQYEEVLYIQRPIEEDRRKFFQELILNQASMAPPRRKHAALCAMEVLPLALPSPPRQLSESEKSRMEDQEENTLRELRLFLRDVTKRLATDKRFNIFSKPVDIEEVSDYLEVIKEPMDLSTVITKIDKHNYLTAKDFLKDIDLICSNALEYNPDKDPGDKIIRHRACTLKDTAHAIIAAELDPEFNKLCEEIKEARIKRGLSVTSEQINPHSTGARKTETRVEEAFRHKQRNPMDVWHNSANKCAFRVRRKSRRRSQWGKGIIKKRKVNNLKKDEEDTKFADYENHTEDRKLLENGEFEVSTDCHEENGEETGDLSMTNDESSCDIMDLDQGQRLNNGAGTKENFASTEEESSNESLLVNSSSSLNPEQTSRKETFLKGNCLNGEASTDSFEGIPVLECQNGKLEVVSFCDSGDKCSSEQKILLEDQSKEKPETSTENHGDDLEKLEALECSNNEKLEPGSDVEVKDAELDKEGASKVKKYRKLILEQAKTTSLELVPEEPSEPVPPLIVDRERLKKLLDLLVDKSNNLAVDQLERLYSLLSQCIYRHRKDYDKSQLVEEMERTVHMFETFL
The experiment in a line: Binding affinity to KIAA1240 (unknown origin) assessed as dissociation constant by bromoKdselect analysis.

A short description of assay [6]: Antiproliferative activity against mouse RN2 cells transduced with BRD9-BET assessed as inhibition of cell growth for 7 days by cell titre glo assay (reference value: 610 nM). The following applies: RN2, 168 h.
The nature of assay [7]: Antiproliferative activity against mouse RN2 cells assessed as inhibition of cell growth for 7 days by cell titre glo assay. The note with it: RN2, 168 h.
Assay [8] in a line: Antiproliferative activity against mouse RN2 cells transduced with BRD9 assessed as inhibition of cell growth for 7 days by cell titre glo assay (reference value: 1709 nM). The following applies: RN2, 168 h.
Assay [9] is described as follows: Antiproliferative activity against mouse RN2 cells transduced with BRD9-BET assessed as inhibition of cell growth for 7 days by cell titre glo assay (reference value: 1709 nM). The note with it: RN2, 168 h.
A short description of assay [10]: Antiproliferative activity against mouse RN2 cells transduced with BRD9 assessed as inhibition of cell growth for 7 days by cell titre glo assay (reference value: 323 nM). The following applies: RN2, 168 h.
The nature of assay [11]: Antiproliferative activity against mouse RN2 cells transduced with BRD9-BET assessed as inhibition of cell growth for 7 days by cell titre glo assay (reference value: 323 nM). The note with it: RN2, 168 h.
Assay [12] can be described thus: Antiproliferative activity against mouse RN2 cells transduced with EZH2 harboring SET domain of EZH1 assessed as inhibition of cell growth for 7 days by cell titre glo assay (reference value: 5.1 uM). The note with it: RN2, 168 h.
Assay [13] is described as follows: Antiproliferative activity against mouse RN2 cells transduced with wild type EZH2 assessed as inhibition of cell growth for 7 days by cell titre glo assay (reference value: 5.1 uM). The following applies: RN2, 168 h.

In the case of `Cc1cc(=O)n(C)c2cc(N3C(=O)CC[C@H](NS(=O)(=O)CC(C)C)[C@H]3c3ccc(Cl)cc3)ccc12`, the 50% growth inhibitory concentration (GI50) in assay [1] worked out at 9.38 µM; in assay [2], 6.87 µM; with Jurkat it was 10.5 µM; in the assay with HL-60, 5.03 µM.

Consider `CCn1cc(-c2cccc(C(F)(F)F)c2)c2sc(C(=N)NC3CCS(=O)(=O)CC3)cc2c1=O`, for which the concentration for 50% growth inhibition (GI50) turned out to be 1.25 µM in [3], 2.69 µM in assay [4], 3.64 µM in the assay with Jurkat and 0.433 µM in the assay on HL-60.

On to `COc1cc(-c2cn(C)c(=O)c3cnccc23)cc(OC)c1CN(C)C`, for which the negative-log Kd (pKd) in assay [5] was 6.00. The 50% growth inhibitory concentration (GI50) in assay [6] is over 10 µM; in assay [7] it was 0.476 µM.

As to `COc1cc(-c2cc(C)c(=O)n(C)c2C)cc(OC)c1CN(C)C`, the GI50 in assay [8] was 1.03 µM; in assay [9] it was over 10 µM.

As to `COc1cc(-c2cn(C)c(=O)c3ccccc23)cc(OC)c1CN(C)C`, the GI50 stood at 0.16 µM in assay [10] and 4.48 µM in [11].

On to `CC[C@H](C)n1cc(C)c2c(C(=O)NCc3c(C)cc(C)[nH]c3=O)cc(-c3ccc(N4CCNCC4)nc3)cc21` [GSK2816126], for which the GI50 in assay [12] was over 10 µM; in assay [13], 6.2 µM.
